Results as given in paper PMC2975463 (Biochemistry, 2009).
“Also recorded” adds a separate entry of the source. Like-named read-outs stand apart in the source and are kept apart here. Each block holds one compound with its values, some of them ahead of it.

How the values were obtained:
Oxidation = assay type: in vitro ADME, rat; conditions: for enzymatic oxidation in rat liver cytosol: result in words
Outline: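 Rat liver cytosol (5 mg/mL) with varied base-adduct concentrations and 0.4% DMSO, prewarmed 5 min at 37 °C, then started with substrate. Etheno-guanine bases: 0.1 M NaOH stocks, 0.8 M potassium phosphate pH 7.6, extracts in 0.1 M NaOH, HPLC-UV at 285 nm. Heptanone base: DMSO stock, room-temperature setup, UV at 300 nm. Km and vmax came from nonlinear one-site binding fits.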

[1] = Glycolytic cleavage of 2′-deoxynucleoside adducts in rat liver cytosol; assay type: in vitro ADME; conditions: result in words
Outline: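 Reactions (ice-prepared) contained 5 mg/mL rat liver cytosol, varied adduct concentrations, 0.4% DMSO and 0.1 M potassium phosphate pH 7.4. One etheno-deoxyadenosine adduct was also run in 0.1 M Tris-HCl pH 7.4 without inorganic phosphate. After 5 min at 37 °C, substrate was added to start. Ice-cold methanol stopped reactions; samples were centrifuged at 200000g for 30 min. Supernatants went to reversed-phase HPLC-UV for base formation.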

[2] = oxidation in rat liver cytosol; cited from earlier work
[3] = target: Bovine XO from buttermilk (Bos taurus, UniProt P80457); assay: Oxidation of 1,N^2-ε-Gua with purified XO; assay type: biochemical; conditions: for oxidation by purified bovine XO: result in words
Bovine XO from buttermilk, sequence (P80457 whole entry): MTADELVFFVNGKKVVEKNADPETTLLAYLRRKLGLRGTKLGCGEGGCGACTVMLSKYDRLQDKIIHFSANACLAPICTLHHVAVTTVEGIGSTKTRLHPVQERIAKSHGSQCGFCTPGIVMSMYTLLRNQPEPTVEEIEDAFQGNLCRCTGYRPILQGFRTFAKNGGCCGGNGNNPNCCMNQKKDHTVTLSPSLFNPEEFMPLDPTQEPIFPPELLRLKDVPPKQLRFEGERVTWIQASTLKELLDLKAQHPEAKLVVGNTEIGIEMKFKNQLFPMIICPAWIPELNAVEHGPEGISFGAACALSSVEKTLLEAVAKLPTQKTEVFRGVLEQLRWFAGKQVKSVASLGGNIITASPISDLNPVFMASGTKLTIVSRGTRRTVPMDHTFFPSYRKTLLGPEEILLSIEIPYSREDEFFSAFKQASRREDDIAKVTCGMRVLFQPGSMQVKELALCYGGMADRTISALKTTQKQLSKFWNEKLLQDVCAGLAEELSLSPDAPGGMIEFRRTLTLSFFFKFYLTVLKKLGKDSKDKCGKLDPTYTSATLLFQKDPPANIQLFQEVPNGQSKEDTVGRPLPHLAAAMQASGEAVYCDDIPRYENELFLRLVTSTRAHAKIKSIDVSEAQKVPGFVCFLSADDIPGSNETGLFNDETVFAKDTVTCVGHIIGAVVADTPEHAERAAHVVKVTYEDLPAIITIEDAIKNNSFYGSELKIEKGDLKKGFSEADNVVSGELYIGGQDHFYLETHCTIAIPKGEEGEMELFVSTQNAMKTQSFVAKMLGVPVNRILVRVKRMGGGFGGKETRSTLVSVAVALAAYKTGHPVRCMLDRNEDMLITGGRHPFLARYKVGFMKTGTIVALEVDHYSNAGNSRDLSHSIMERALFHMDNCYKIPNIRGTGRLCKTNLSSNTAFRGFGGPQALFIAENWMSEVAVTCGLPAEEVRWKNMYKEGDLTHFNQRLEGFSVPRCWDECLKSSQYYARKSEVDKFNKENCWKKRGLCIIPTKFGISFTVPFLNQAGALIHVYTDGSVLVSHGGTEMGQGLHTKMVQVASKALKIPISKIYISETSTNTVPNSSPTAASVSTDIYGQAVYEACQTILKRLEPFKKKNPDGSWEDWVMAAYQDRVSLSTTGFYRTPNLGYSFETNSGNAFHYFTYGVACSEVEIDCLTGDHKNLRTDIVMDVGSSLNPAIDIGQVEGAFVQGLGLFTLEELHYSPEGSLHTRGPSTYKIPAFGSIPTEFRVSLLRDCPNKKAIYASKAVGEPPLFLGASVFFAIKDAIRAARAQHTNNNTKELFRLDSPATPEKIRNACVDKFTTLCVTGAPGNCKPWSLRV

[4] = target: T1, purine nucleoside phosphorylase (PNP) (Homo sapiens, UniProt P00491); assay: Incubations of 1,N^6-ε-dA and dIno with purified human PNP; assay type: biochemical; conditions: dIno versus 1,N^6-ε-dA
T1 sequence (P00491 1-289): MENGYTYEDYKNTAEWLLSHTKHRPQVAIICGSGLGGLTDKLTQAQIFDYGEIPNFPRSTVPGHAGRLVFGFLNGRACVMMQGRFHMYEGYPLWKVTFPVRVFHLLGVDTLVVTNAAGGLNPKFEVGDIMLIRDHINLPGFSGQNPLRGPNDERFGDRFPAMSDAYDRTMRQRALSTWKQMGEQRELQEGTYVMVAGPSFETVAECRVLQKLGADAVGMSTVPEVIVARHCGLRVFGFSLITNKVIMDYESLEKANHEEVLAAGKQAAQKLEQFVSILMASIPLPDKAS

[5] = target: T2, xanthine oxidoreductase (XOR) (Rattus norvegicus, UniProt P22985); assay: Effect of XOR and AO inhibitors on 1,N^2-ε-Gua oxidation in rat liver cytosol; assay type: biochemical; conditions: result in words
T2 sequence (P22985 whole entry): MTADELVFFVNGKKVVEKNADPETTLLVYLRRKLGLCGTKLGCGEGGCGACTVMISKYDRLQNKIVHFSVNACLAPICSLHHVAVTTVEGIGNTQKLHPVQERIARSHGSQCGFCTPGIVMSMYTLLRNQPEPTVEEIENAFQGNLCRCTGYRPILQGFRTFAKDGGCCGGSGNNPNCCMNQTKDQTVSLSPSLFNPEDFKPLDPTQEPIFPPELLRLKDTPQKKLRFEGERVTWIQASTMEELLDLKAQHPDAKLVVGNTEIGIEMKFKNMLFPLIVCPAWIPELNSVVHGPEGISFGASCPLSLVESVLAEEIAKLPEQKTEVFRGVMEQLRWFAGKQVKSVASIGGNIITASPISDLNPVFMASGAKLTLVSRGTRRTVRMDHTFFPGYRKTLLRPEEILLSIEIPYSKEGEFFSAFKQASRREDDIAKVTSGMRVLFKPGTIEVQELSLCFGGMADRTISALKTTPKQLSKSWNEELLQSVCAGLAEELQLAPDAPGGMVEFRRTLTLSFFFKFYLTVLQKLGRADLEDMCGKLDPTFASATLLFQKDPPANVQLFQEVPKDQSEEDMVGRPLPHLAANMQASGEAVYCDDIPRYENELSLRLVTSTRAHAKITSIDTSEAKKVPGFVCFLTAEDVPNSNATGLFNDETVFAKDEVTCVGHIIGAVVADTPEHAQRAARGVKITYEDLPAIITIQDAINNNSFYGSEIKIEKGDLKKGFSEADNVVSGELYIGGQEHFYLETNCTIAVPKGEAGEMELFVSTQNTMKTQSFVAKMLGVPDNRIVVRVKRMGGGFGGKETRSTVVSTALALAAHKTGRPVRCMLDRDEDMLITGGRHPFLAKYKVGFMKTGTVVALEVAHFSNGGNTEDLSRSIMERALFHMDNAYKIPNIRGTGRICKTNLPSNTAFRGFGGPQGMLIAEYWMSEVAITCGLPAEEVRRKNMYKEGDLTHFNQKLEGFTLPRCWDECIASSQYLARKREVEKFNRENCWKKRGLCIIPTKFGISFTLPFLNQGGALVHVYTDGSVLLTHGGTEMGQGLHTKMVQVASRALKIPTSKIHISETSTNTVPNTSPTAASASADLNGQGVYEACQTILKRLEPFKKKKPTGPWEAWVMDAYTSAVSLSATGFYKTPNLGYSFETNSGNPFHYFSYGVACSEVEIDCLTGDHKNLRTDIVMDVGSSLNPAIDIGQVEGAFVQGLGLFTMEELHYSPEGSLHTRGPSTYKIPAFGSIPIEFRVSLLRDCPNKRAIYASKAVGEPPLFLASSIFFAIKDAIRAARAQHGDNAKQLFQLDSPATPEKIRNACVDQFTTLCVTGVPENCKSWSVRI
Outline: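 Rat liver cytosol (5 mg/mL final) in 0.8 M potassium phosphate (pH 7.6) with 0.4% DMSO. Substrate stock was in 0.1 M NaOH; 84 μM substrate was used with increasing inhibitor concentrations. Mixes were prepared on ice, equilibrated 5 min at 37 °C, and started by adding substrate. Extracts were taken up in 0.1 M NaOH for reversed-phase HPLC-UV (285 nm). IC50 was fitted by nonlinear regression (one-site competition).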

[6] = target: T2, xanthine oxidoreductase (XOR); assay type: biochemical; conditions: co-incubation in rat liver cytosol, result in words
Outline: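 Rat liver cytosol (5 mg/mL final) in 0.1 M potassium phosphate (pH 7.4) with 0.4% DMSO, co-incubated with inhibitors. Substrate stock was in DMSO, and mixes were prepared at room temperature. Reactions were equilibrated 5 min at 37 °C and started by adding substrate. Extracts were dissolved in methanol for C18 HPLC (formic acid water/methanol gradient) with UV at 300 nm.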

enzymatic oxidation in rat liver cytosol (Oxidation): substrates for enzymatic oxidation
Compound: 7-(2-oxoheptyl)-1,N^2-ethenoguanine [heptanone-1,N^2-ε-Gua]

enzymatic oxidation in rat liver cytosol (Oxidation): not oxidized
Compound: O=c1c2[nH]cnc2nc2n1CCCN2 [PGua, 1,N^2-propanoguanine]

efficiency of turnover relative to 1,N^6-ε-dA [4]: approximately 57 fold
Compound: OC[C@H]1O[C@@H](n2cnc3c(O)ncnc32)C[C@@H]1O [dIno, 2′-deoxyinosine]

inhibition of heptanone-1,N^2-ε-Gua oxidation [6]: inhibited oxidation
Compound: Oc1ncnc2[nH]ncc12 [allopurinol]
inhibition of 1,N^2-ε-Gua metabolite production [5]: inhibited; also recorded: complete inhibition

The remaining lines, values behind:

Compound: OC[C@H]1O[C@@H](n2cnc3c2ncn2ccnc32)[C@H](O)[C@@H]1O [1,N^6-ε-adenosine]
glycolytic cleavage in rat liver cytosol [1]: Identical observations

Compound: O=c1ccn2c(=O)c3[nH]cnc3nc2[nH]1 [6-oxo-M1G]
Km [2]: 210 µM
vmax [2]: 257 nmol/min/mg

Compound: O=c1nc2[nH]ccn2c2nc[nH]c12 [N^2,3-ε-Gua, N^2,3-ethenoguanine]
oxidation by purified bovine XO [3]: did not result in oxidative metabolism
enzymatic oxidation in rat liver cytosol (Oxidation): did not result in oxidative metabolism

Compound: 1,N^6-ethenoadenine [1,N^6-ε-Ade]
enzymatic oxidation in rat liver cytosol (Oxidation): neither was found to be oxidized

Compound: 3,N^4-ethenocytosine [3,N^4-ε-Cyt]
enzymatic oxidation in rat liver cytosol (Oxidation): neither was found to be oxidized

Compound: O=c1c2[nH]cnc2nc2[nH]ccn12 [1,N^2-ε-Gua, 1,N^2-ethenoguanine]
vmax ([3]; consumption of 1,N^2-ε-Gua by XOR purified from bovine milk, Figure 3 legend): 10.1 μmol min^−1 (mg of XOR)^−1
vmax ([3]; consumption of 1,N^2-ε-Gua by purified bovine XO): 10.1 μmol min^−1 (mg of XO)^−1
oxidation by purified bovine XO [3]: readily consumed
vmax (Oxidation; oxidation in rat liver cytosol, unit of the text): 105 pmol/min/mg
vmax (Oxidation; oxidation of substrate in rat liver cytosol, unit of Table 1): 105000 pmol/min/mg
Km (Oxidation; rat, rat liver cytosol, pH 7.6): 84 µM
enzymatic oxidation in rat liver cytosol (Oxidation): substrates for enzymatic oxidation
